In ChEMBL document CHEMBL2203173 (J Med Chem, 2012):

What was measured:
Mus musculus [1] = experiment: Cardiotoxicity in BALB/c nu/nu mouse xenografted with human DMS53 cells at 8 mg/kg, iv administered for 5 days a week measured after 21 days; assay type: toxicity, organism-based, DMS-53; design: dose 8 mg/kg, route intravenous; conditions: in vivo, 504 h
Summary of the method: (§1)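 DMS-53 xenograft nude mice given agents iv by tail vein 5 days/week in 30% propylene glycol/saline for 21 days. At sacrifice, heart sections were stained with Gomori Trichrome to detect fibrosis. Spleen, kidney, liver, heart, lungs and brain were also stained with H&E and Perls' and examined by an independent veterinary pathologist.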

Mus musculus [2] = experiment: Toxicity in BALB/c nu/nu mouse xenografted with human DMS53 cells assessed as change in lung weight at 20 mg/kg, po administered for 3 times a week measured after 20 days; assay type: organism-based, DMS-53; design: dose 20 mg/kg, route oral; conditions: in vivo, 480 h
Summary of the method: (§2)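 Nude mice bearing DMS-53 xenografts gavaged 3 times/week for 20 days, vehicle 30% propylene glycol/saline, vehicle controls, n = 6-11 mice/condition. Sacrifice on day 20. Organ weights and hematological indices recorded. Spleen, kidney, liver, heart, lungs and brain examined histologically, hearts stained with Gomori Trichrome for fibrosis.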

Mus musculus [3] = experiment: Toxicity in BALB/c nu/nu mouse xenografted with human DMS53 cells assessed as change in body weight at 8 mg/kg, iv administered for 5 days a week measured after 21 days; assay type: organism-based, DMS-53; design: dose 8 mg/kg, route intravenous; conditions: in vivo, 504 h
Summary of the method: (§3)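 DMS-53 xenografts in nude mice; dosing started at 100 mm3 tumor volume. Agents given iv via tail vein, 5 days/week for 21 days, vehicle 30% propylene glycol/saline, vehicle-treated controls. Mice sacrificed day 21. Body and organ weights and hematological indices recorded. Spleen, kidney, liver, heart, lungs and brain were stained with H&E, Perls' and Gomori Trichrome and read by an independent veterinary pathologist.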

Mus musculus [4] = experiment: Toxicity in BALB/c nu/nu mouse xenografted with human DMS53 cells assessed as hepatocellular fibrosis at 4 mg/kg, iv administered for 5 days a week measured after 21 days by hematoxylin and eosin staining method; assay type: organism-based, DMS-53; design: dose 4 mg/kg, route intravenous; conditions: in vivo, 504 h
Summary of the method: (§4)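 Nude mice with DMS-53 xenografts dosed by tail-vein iv injection in 30% propylene glycol/saline, starting at 100 mm3 tumour volume, 5 days/week for 21 days. Spleen, kidney, liver, heart, lungs and brain were stained with H&E, Perls' (Fe loading) and Gomori Trichrome (fibrosis) by standard methods, and an independent veterinary pathologist examined them.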

Mus musculus [5] = experiment: Toxicity in BALB/c nu/nu mouse xenografted with human DMS53 cells assessed as cardiac fibrosis at 4 mg/kg, iv administered for 5 days a week measured after 21 days by […]; assay type: organism-based, Heart, DMS-53; design: dose 4 mg/kg, route intravenous; conditions: in vivo, 504 h; summary of the method: as §1
Mus musculus [6] = experiment: Toxicity in BALB/c nu/nu mouse xenografted with human DMS53 cells assessed as change in hemoglobin level at 20 mg/kg, po administered for 3 times a week measured after 20 days; assay type: organism-based, DMS-53; design: dose 20 mg/kg, route oral; conditions: in vivo, 480 h; summary of the method: as §2
Mus musculus [7] = experiment: Toxicity in BALB/c nu/nu mouse xenografted with human DMS53 cells assessed as change in lungs histology at 8 mg/kg, iv administered for 5 days a week measured after 21 days by hematoxylin and eosin staining method; assay type: organism-based, DMS-53; design: dose 8 mg/kg, route intravenous; conditions: in vivo, 504 h; summary of the method: as §4
Mus musculus [8] = experiment: Toxicity in BALB/c nu/nu mouse xenografted with human DMS53 cells assessed as change in RBC count at 20 mg/kg, po administered for 3 times a week measured after 20 days; assay type: organism-based, DMS-53; design: dose 20 mg/kg, route oral; conditions: in vivo, 480 h
Mus musculus [9] = experiment: Toxicity in BALB/c nu/nu mouse xenografted with human DMS53 cells assessed as change in platelet count at 8 mg/kg, iv administered for 5 days a week measured after 21 days; assay type: organism-based, DMS-53; design: dose 8 mg/kg, route intravenous; conditions: in vivo, 504 h
Summary of the method: (§5)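 Nude mice carrying DMS-53 xenografts (treatment from 100 mm3) received iv tail-vein doses in 30% propylene glycol/saline, 5 days/week for 21 days. Hematological indices (RBC, hemoglobin, hematocrit, reticulocytes, WBC, platelets) were then compared with vehicle controls.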

Mus musculus [10] = experiment: Toxicity in BALB/c nu/nu mouse xenografted with human DMS53 cells assessed as change in body weight at 4 mg/kg, iv administered for 5 days a week measured after 21 days; assay type: organism-based, DMS-53; design: dose 4 mg/kg, route intravenous; conditions: in vivo, 504 h; summary of the method: as §3
Mus musculus [11] = experiment: Toxicity in BALB/c nu/nu mouse xenografted with human DMS53 cells assessed as change in platelet count at 4 mg/kg, iv administered for 5 days a week measured after 21 days; assay type: organism-based, DMS-53; design: dose 4 mg/kg, route intravenous; conditions: in vivo, 504 h; summary of the method: as §5
Mus musculus [12] = experiment: Toxicity in BALB/c nu/nu mouse xenografted with human DMS53 cells assessed as hepatocellular fibrosis at 8 mg/kg, iv administered for 5 days a week measured after 21 days by hematoxylin and eosin staining method; assay type: organism-based, DMS-53; design: dose 8 mg/kg, route intravenous; conditions: in vivo, 504 h; summary of the method: as §4
Mus musculus [13] = experiment: Cardiotoxicity in BALB/c nu/nu mouse xenografted with human DMS53 cells at 3 mg/kg, iv administered for 5 days a week measured after 21 days; assay type: toxicity, organism-based, DMS-53; design: dose 3 mg/kg, route intravenous; conditions: in vivo, 504 h; summary of the method: as §1
Mus musculus [14] = experiment: Toxicity in BALB/c nu/nu mouse xenografted with human DMS53 cells assessed as hepatocellular fibrosis at 3 mg/kg, iv administered for 5 days a week measured after 21 days by hematoxylin and eosin staining method; assay type: organism-based, DMS-53; design: dose 3 mg/kg, route intravenous; conditions: in vivo, 504 h; summary of the method: as §4
Mus musculus [15] = experiment: Toxicity in BALB/c nu/nu mouse xenografted with human DMS53 cells assessed as change in hemoglobin level at 3 mg/kg, iv administered for 5 days a week measured after 21 days; assay type: organism-based, DMS-53; design: dose 3 mg/kg, route intravenous; conditions: in vivo, 504 h; summary of the method: as §3
Mus musculus [16] = experiment: Toxicity in BALB/c nu/nu mouse xenografted with human DMS53 cells assessed as change in reticulocyte count at 6 mg/kg, iv administered for 5 days a week measured after 21 days; assay type: organism-based, DMS-53; design: dose 6 mg/kg, route intravenous; conditions: in vivo, 504 h; summary of the method: as §5
Mus musculus [17] = experiment: Toxicity in BALB/c nu/nu mouse xenografted with human DMS53 cells assessed as change in reticulocyte count at 3 mg/kg, iv administered for 5 days a week measured after 21 days; assay type: organism-based, DMS-53; design: dose 3 mg/kg, route intravenous; conditions: in vivo, 504 h; summary of the method: as §5
Mus musculus [18] = experiment: Toxicity in BALB/c nu/nu mouse xenografted with human DMS53 cells assessed as vacuolation at 3 mg/kg, iv administered for 5 days a week measured after 21 days by hematoxylin and eosin staining method; assay type: organism-based, DMS-53; design: dose 3 mg/kg, route intravenous; conditions: in vivo, 504 h; summary of the method: as §4
Mus musculus [19] = experiment: Toxicity in BALB/c nu/nu mouse xenografted with human DMS53 cells assessed as cardiac fibrosis at 3 mg/kg, iv administered for 5 days a week measured after 21 days by […]; assay type: organism-based, Heart, DMS-53; design: dose 3 mg/kg, route intravenous; conditions: in vivo, 504 h; summary of the method: as §1
Mus musculus [20] = experiment: Toxicity in BALB/c nu/nu mouse xenografted with human DMS53 cells assessed as change in organ weight at 3 mg/kg, iv administered for 5 days a week measured after 21 days; assay type: organism-based, DMS-53; design: dose 3 mg/kg, route intravenous; conditions: in vivo, 504 h
Summary of the method: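 DMS-53 xenograft-bearing nude mice, treatment started at 100 mm3 tumour volume: iv tail-vein dosing in 30% propylene glycol/saline, 5 days/week for 21 days. Organs were weighed at sacrifice and compared with vehicle-control mice.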

Mus musculus [21] = experiment: Toxicity in BALB/c nu/nu mouse xenografted with human DMS53 cells assessed as change in lungs histology at 6 mg/kg, iv administered for 5 days a week measured after 21 days by hematoxylin and eosin staining method; assay type: organism-based, DMS-53; design: dose 6 mg/kg, route intravenous; conditions: in vivo, 504 h; summary of the method: as §3
Mus musculus [22] = experiment: Toxicity in BALB/c nu/nu mouse xenografted with human DMS53 cells assessed as change in hematocrit level at 7.5 mg/kg, po administered for 3 times a week measured after 20 days; assay type: organism-based, DMS-53; design: dose 7.5 mg/kg, route oral; conditions: in vivo, 480 h; summary of the method: as §2
Mus musculus [23] = experiment: Toxicity in BALB/c nu/nu mouse xenografted with human DMS53 cells assessed as change in hematopoetic cells in splenic red pulp at 6 mg/kg, iv administered for 5 days a week measured after 21 days by hematoxylin and eosin staining method; assay type: organism-based, DMS-53; design: dose 6 mg/kg, route intravenous; conditions: in vivo, 504 h; summary of the method: as §3
Mus musculus [24] = experiment: Toxicity in BALB/c nu/nu mouse xenografted with human DMS53 cells assessed as change in brain histology at 6 mg/kg, iv administered for 5 days a week measured after 21 days by hematoxylin and eosin staining method; assay type: organism-based, DMS-53; design: dose 6 mg/kg, route intravenous; conditions: in vivo, 504 h; summary of the method: as §3
Mus musculus [25] = experiment: Toxicity in BALB/c nu/nu mouse xenografted with human DMS53 cells assessed as vacuolation at 6 mg/kg, iv administered for 5 days a week measured after 21 days by hematoxylin and eosin staining method; assay type: organism-based, DMS-53; design: dose 6 mg/kg, route intravenous; conditions: in vivo, 504 h; summary of the method: as §4

Measured: Activity

CN(C(=S)NN=C(c1ccccn1)c1ccccn1)C1CCCCC1.Cl
Non-toxic: Mus musculus [1] | Mus musculus [2] | Mus musculus [3] | Mus musculus [4] | Mus musculus [5] | Mus musculus [6] | Mus musculus [7] | Mus musculus [8] | Mus musculus [9] | Mus musculus [10] | Mus musculus [12]
Toxic: Mus musculus [11]

CCN(C)C(=S)NN=C(c1ccccn1)c1ccccn1.Cl
Toxic: Mus musculus [16] | Mus musculus [20] | Mus musculus [22] | Mus musculus [25]
Non-toxic: Mus musculus [13] | Mus musculus [14] | Mus musculus [15] | Mus musculus [17] | Mus musculus [18] | Mus musculus [19] | Mus musculus [21] | Mus musculus [23] | Mus musculus [24]
